FGF22 binding = binders of human FGF22 protein, primary screen, FGF22 synaptogenesis inhibitor project, biophysical, thermal shift, single point; recombinant FGF22 thermal shift, SYPRO orange fluorescence; percent of sucrose octasulfate shift, DMSO zero; activity (Tm shift, normalised), % at 9.99 µM; actives 1.5% (n = 340,000);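 active means mean Tm shift, scaled 0 neutral to 100 positive control, at about 1.3% or above, every replicate too, limit read from the data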
Target sequence (Q9HCT0 whole entry, looked up): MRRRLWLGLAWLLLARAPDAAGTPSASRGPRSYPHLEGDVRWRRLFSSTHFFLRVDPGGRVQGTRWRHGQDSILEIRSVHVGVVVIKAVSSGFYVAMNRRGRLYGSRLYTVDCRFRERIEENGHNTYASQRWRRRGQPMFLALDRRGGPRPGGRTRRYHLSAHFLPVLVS
Cneo AK release = Cryptococcus neoformans cell lysis inducers, primary screen, AK release luminescence, single concentration; C. neoformans lysis, adenylate kinase release luminescence, 4 h; normalised: neutral wells 0, clomiphene wells 100; lysis activity, % at 15 µM; actives 0.2% (n = 360,000);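 active means mean lysis activity across replicates of at least 80%, whatever share of replicates individually reach that level; inactive means mean lysis activity below 80%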
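Assay system: C. neoformans cells. Amount: yeast cell density of 5 × 10^6 cells/mL. Technique: AK luminescence. Buffer or medium: YPD. Times: static 4 h at 37 °C with compound, 1 h detection. Dosing: single-point compound dose. Read-out: lysis from increased AK signal.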
PglD inh = C. jejuni PglD acetyltransferase inhibitors, primary screen, biochemical, DTNB colorimetric, single point; UDP-N-acetylbacillosamine N-acetyltransferase PglD (Campylobacter jejuni); purified PglD enzyme, DTNB colorimetric CoA detection; inhibition, % at 12.5 µM; actives 0.098% (n = 360,000); AID 602405, 2012; in the data active means inhibition above about 16%, passing the limit was not always enough
Vif inh = HIV Vif self-association inhibitors, primary screen, imaging, HEK293T, single point; AID 602346, 2012; HEK293T cells, Vif self-association by quenched fluorescence, 24 h; inhibition, % at 7.49 µM; actives 0.35% (n = 340,000); in the data active means inhibition above about 50%, passing the limit was not always enough
PGC1a acetyl inh = inhibitors of PGC1a acetylation signal, primary screen, cell-based, U2OS, AlphaScreen, inhibitor mode; AlphaScreen anti-acetyl-lysine; with virally co-expressed GCN5 acetyltransferase; inhibition, % at 15.6 µM; actives 0.17% (n = 350,000); AID 651687, 2012;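 active means every replicate shows inhibition of at least 40%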
rRNA inh HTS = reduced GFP signal of wild-type E. coli, primary screen, bacterial rRNA inhibitor project, GFP/RFP fluorescence, OD600, single point | E. coli WT GFP vs humanized-ribosome RFP mutants, 24 h; hits give low values; DMSO median 0, no signal -100 | GFP signal change (wild-type ribosome), % (concentration not given with the values) | actives 1.6% (n = 350,000);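 active means significant combined selectivity score with lowered wild-type GFP, culture density cut under 30%, mutant RFP and density less affected; inactive means any of these conditions unmet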
Of the large screens only hits and unclear results are named; the others gave an inactive call. Most compounds without a hit are left out; they make up all but 2.9% or so of the library.

COc1ccc(C(=O)c2ccc(N(C)C)cc2)c(OC)c1	none
C[C@H](CO)N1C[C@H](C)[C@@H](CN(C)Cc2ccc(-c3ccccc3)cc2)Oc2c(NC(=O)C3CC3)cccc2C1=O	FGF22 binding 148 (no result: Vif inh)
CN1CCN(c2ccc([N+](=O)[O-])cc2C(=O)c2ccc(Br)cc2)CC1	none (no result: FGF22 binding, rRNA inh HTS)
Cc1ccc(S(=O)(=O)Nc2ccc3c(c2)CC(=O)N([C@H](C)CO)C[C@@H](C)[C@@H](CN(C)Cc2ccc(C(=O)Nc4ccccc4N)cc2)O3)cc1	none (no result: Vif inh)
Nc1nc2cc3c(cc2cc1C(=O)NCCc1c[nH]c2ccccc12)OCO3	rRNA inh HTS -25 (no result: Cneo AK release, PglD inh, Vif inh, PGC1a acetyl inh)
CCCC[C@@]1(C2CCCC2)Cc2cc(OCC(=O)O)c(Cl)c(Cl)c2C1=O	PGC1a acetyl inh 95
Cc1ccc(S(=O)(=O)Nc2ccc3c(c2)C(=O)N([C@H](C)CO)C[C@@H](C)[C@@H](CN(C)Cc2ccc(C(F)(F)F)cc2)OCCCC[C@H](C)O3)cc1	none (no result: Vif inh)
C/C(=N\Nc1ccc([N+](=O)[O-])cc1)c1cc2ccccc2o1	FGF22 binding 43.7, Vif inh inconclusive (no result: Cneo AK release, PglD inh, rRNA inh HTS)
CN(C)c1ccnc2sc(C(N)=O)c(N)c12	PGC1a acetyl inh 48 (no result: FGF22 binding, rRNA inh HTS)
COc1ccc2c3c(n(C)c2c1)[C@H](CO)NCC31CCN(S(=O)(=O)c2cccc(F)c2)CC1	none (no result: Cneo AK release, PglD inh, Vif inh)
COc1ccc(S(=O)(=O)CC(=O)c2cc3cc(Br)ccc3oc2=O)cc1	rRNA inh HTS -22
CC=Cc1ccc2n(c1=O)C[C@@H]1[C@@H](CO)[C@H](C(=O)NCC)[C@H]2N1S(=O)(=O)c1cn(C)cn1 (mixture of isomers)	none (no result: Vif inh, PGC1a acetyl inh)
O=C(c1cc(=O)c2ccccc2o1)N1CCN(c2cccc(Cl)c2)CC1	FGF22 binding 43.3, rRNA inh HTS -30.1 (no result: Cneo AK release, PglD inh, PGC1a acetyl inh)
CC(C)NC(=O)Nc1ccc2c(c1)C(=O)N([C@@H](C)CO)C[C@@H](C)[C@H](CN(C)C(=O)Nc1ccc(C(F)(F)F)cc1)OCCCC[C@@H](C)O2	none (no result: Vif inh)
CO[C@H]1CN(C)C(=O)c2cc(NC(=O)c3cnccn3)ccc2OC[C@H](C)N(C(C)=O)C[C@@H]1C	none (no result: Vif inh)
O=C(O)[C@H](Cc1ccccc1)NC(=O)C(c1ccccc1)(c1ccccc1)c1ccccc1	rRNA inh HTS -23 (no result: PGC1a acetyl inh)
C[C@H]1CN([C@@H](C)CO)C(=O)c2cccc(NC(=O)c3ccncc3)c2O[C@@H]1CN(C)Cc1ccc(C(F)(F)F)cc1	FGF22 binding 17 (no result: Vif inh)
CCS(=O)(=O)N1CCN(c2ccccc2)CC1	none
Cc1ccnc(Nc2nc(-c3ccc(F)cc3)cs2)c1	rRNA inh HTS -36
C[C@H]1CN([C@@H](C)CO)C(=O)c2cc(NC(=O)CCC(F)(F)F)ccc2O[C@@H]1CN(C)C(=O)Nc1ccc(F)cc1	none (no result: Vif inh)
Cc1ccccc1OCC(O)Cn1c(NCc2ccco2)nc2c1c(=O)n(C)c(=O)n2C (stereo not given)	rRNA inh HTS -26
O=C(NCCSCc1ccco1)Nc1cc(Cl)cc(Cl)c1	rRNA inh HTS -51
O=C(/C=C/c1ccccc1Cl)N1CCOCC1	none
C[C@@H]1CN([C@@H](C)CO)C(=O)c2cccc(NC(=O)c3ccncc3)c2O[C@H]1CN(C)Cc1ccccc1	none (no result: Vif inh)
Cc1ccc(C(=O)COC(=O)C(C)N2C(=O)C3C4CCC(C4)C3C2=O)cc1 (stereo not given)	none (no result: PGC1a acetyl inh)
COc1cc(CCN(C(=O)c2cc3ccccc3[nH]2)C(C)c2nc3ccccc3[nH]2)cc(OC)c1 (stereo not given)	none (no result: Vif inh)
CC(=O)Cc1nsc(Nc2ccc(Cl)cc2)n1	FGF22 binding 43 (no result: Cneo AK release, PglD inh, PGC1a acetyl inh)
O=C(C[C@H]1CC[C@H](NC(=O)NC2CCCCC2)[C@H](CO)O1)NCc1ccc(Cl)cc1	PGC1a acetyl inh 54 (no result: Vif inh)

Screening results as filed in PubChem.
